Screening data as filed in PubChem.
NALP3 yeast inh – inhibitors of NALP3 inflammasome in yeast | Yeast reconstituted NLRP3/ASC/caspase-1, beta-gal luminescence, 24 h | inhibition, % at 10 µM | hit rate 0.39% among 330,000 | AID 2825;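 active means inhibition of 50% or more; inactive means inhibition below 50%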;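 further: plate controls were induced DMSO wells for no effect and uninduced yeast grown without galactose for full effect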
NALP1 yeast inh – NALP1 inhibition; S. cerevisiae NALP1/ASC/caspase-1 growth, X-gal OD620, 72 h; inhibition, % at 10 µM; hit rate 0.61% among 280,000; AID 2071; in the data active means inhibition mostly above about 24%, no sharp cut-off; inactive means mostly below about 32%
T cell modulator – T cell immune modulators affecting CD8 T cell-vesicle binding; 2C CD8+ T cell-vesicle binding, flow cytometry; stronger effect = lower value; response (vesicle binding), % at 7 µM; hit rate 0.068% among 330,000; AID 2052;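 active means response, share of CD8 T cells binding vesicles, and their 90th percentile fluorescence all below set limits, cut at about 80% in these data, passing the limit was not always enough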;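 further: values below 100% mean blocked vesicle binding to the CD8+ T cells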
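Benchmarks: naked versus QL9-loaded vesicles / Assay system: purified 2C TCR transgenic mouse naive CD8+ T cells / Technique: high-throughput flow cytometry with anti-B7-1 and anti-CD8 staining / Timing: Cell–vesicle co-incubation 1.5 h at 37 °C, staining 20 min on ice / Read-out: percent CD8+ FL2 mean versus row control / Probe or stimulus: QL9-loaded Drosophila micro-vesicles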
A1 inh – inhibitors of the anti-apoptotic protein A1, read as caspase activation; MEF A1-2A-BIM cells, Caspase-Glo 3/7 luminescence, 3 h; percent of clofoctol response, vehicle zero; caspase activation, % (concentration not given with the values); hit rate 0.066% among 330,000;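 active means over half of replicate activation scores above 10%, or exactly half above 10 with the replicate mean above 10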
* marks the source's active call; other numbers are inactive results; / = no result shown. Shown are actives, neighbours in structure and some others; about 1% of the full set was active somewhere.

SMILES | NALP3 yeast inh | NALP1 yeast inh | T cell modulator | A1 inh
CCN(CC)CCN(C(=O)/C=C/c1cccs1)c1nc2ccc(Cl)cc2s1 | 21 | 5 | 247 | 1
Cc1ccc(CNC(=O)CCCCCNC(=O)N2CCn3c2nc2ccccc23)cc1 | 17 | 11 | 751 | 0
Cc1nn(-c2ccccc2)c(C)c1/C=N/NC(=O)CSc1nc2ccccc2c(=O)n1-c1ccc(Br)cc1 | 2 | 23 | 214 | 7.1*
COc1cccc(N2CCN(C(=O)c3ccc(=O)oc3)CC2C)c1 (stereo not given) | 6 | 40* | 164 | 0
Nc1nc(SCC(=O)Nc2cc(Cl)ccc2Cl)n[nH]1 | 4 | / | 764 | 1
COc1ccccc1C(=O)Nc1ccnn1C1CCN(CC2CC=CCC2)CC1 (stereo not given) | 9 | 37 | 382 | 0
CC(C)c1nc2ccccn2c1NC1CCCCC1 | 20 | 24* | 290 | 2
O=C(Nc1ccc2oc(=O)ccc2c1)c1ccco1 | 3 | 7 | 220 | -1
CCCc1nnc(NC(=O)CN2C(=O)c3ccccc3C2=O)s1 | 10 | 44* | 227 | 1
COc1cc(/C=C(\C#N)c2nc3ccccc3s2)ccc1OCC(=O)Nc1ccccc1 | / | 20 | 498 | 1
Cc1ccccc1CCNC(=O)C1CCN(S(=O)(=O)c2ccc(-n3cnnn3)cc2)CC1 | / | 31.3* | / | /
C=CCOc1ccc(/C(O)=C2\C(=O)C(=O)N(CCOC)C2c2cccnc2)cc1 (stereo not given) | 7 | / | 572 | -1
Cc1ccc(NC(=O)/C=C/C(=O)O)c(NC(=O)c2ccccc2)c1 | 16 | 0 | 642 | -1
O=C(Cc1ccccc1)Nc1ccc2oc(=O)ccc2c1 | 10 | 36* | 232 | 2
COc1ccc2sc(N(CCCN(C)C)C(=O)c3ccc(S(=O)(=O)N4CCCC4)cc3)nc2c1 | 7 | / | 217 | -2
CCN(CC)CCN(C(=O)c1ccc2c(c1)CCCC2)c1nc2ccc(F)cc2s1 | 29 | -1 | 122 | 0
CCOC(=O)c1c(O)c2cc(Cl)ccc2n(CC)c1=O | 16 | 49 | 58* | 0
CCOCCCNC(=O)c1ccc(OC)cc1 | -5 | 28* | 278 | 1
COc1ccc(C)cc1S(=O)(=O)N(C)CC(=O)N1CCN(C)CC1 | 6 | 40* | 167 | 0
O=c1c(NCCc2ccccc2)c(-c2ccccc2)c1=O | 5 | 15 | 267 | 1
COCCCNC(=O)c1ccc2nc(Cc3ccc(OC)cc3)oc2c1 | 15 | 25* | 154 | -1
CC(C)c1ccccc1NC(=O)CSc1n[nH]c(=O)n1C1CC1 | 2 | / | 229 | 1
O=C(COC(=O)/C=C/c1cccc(Cl)c1Cl)Nc1ccc2[nH]c(=O)[nH]c2c1 | 4 | / | 288 | 16*
Cn1c(=O)c(=O)n(C)c2cc(N3CCOCC3)c(NS(=O)(=O)c3ccc(Br)cc3)cc21 | 7 | 14 | 789 | 0
CN(Cc1ccc(Cl)c(Cl)c1)C(=O)C1=CC=CN2CCS(=O)(=O)N=C12 | -1 | / | 108 | 1
SMILES | NALP3 yeast inh | NALP1 yeast inh | T cell modulator | A1 inh
COc1ccc2sc(N(CCCN(C)C)C(=O)c3ccc(S(=O)(=O)N4CCc5ccccc5C4)cc3)nc2c1 | 33 | / | 184 | 28*
CN(C)CCCN(C(=O)c1ccc2c(c1)CCCC2)c1nc2ccc(F)cc2s1 | 41 | 47* | 459 | 0
S=C(c1ccc(-c2cccc(Cl)c2)o1)N1CCOCC1 | 0 | 18 | 844 | -1
Cc1cc(C)n2nc(SC(C)C(=O)N3CC(C)OC(C)C3)nc2n1 (stereo not given) | 10 | / | 468 | 1
CCCOc1ccc(/C(O)=C2/C(=O)C(=O)N(CCOC)C2c2cccnc2)cc1 (stereo not given) | 11 | 31* | 268 | 0
O=C(Nc1ccc([N+](=O)[O-])cc1)C(Cc1ccccc1)N1C(=O)c2cccc3cccc(c23)C1=O (stereo not given) | 15 | -26 | 52 | 5.5*
CC1=CC(C)(C)N(C(=O)c2ccccc2)c2ccc(C)cc21 | 2 | 4 | / | /
S=C(c1ccc(-c2cccc(Cl)c2)o1)N1CCCCC1 | 5 | 38* | 349 | 0
COc1cc(/C=C(/C#N)c2nc3ccccc3[nH]2)ccc1OCC(=O)Nc1ccccc1C | 14 | 10 | 0 | 7.2*
Nc1nnc(SCCOc2ccccc2)s1 | -1 | / | 420 | -2
COc1cccc(NC(=O)N2CCN(c3cccc(C)c3)C(C)C2)c1 (stereo not given) | 13 | -7 | 288 | 0
CC1CCc2c(sc3ncn(CC(=O)N=Nc4c(O)[nH]c5ccccc45)c(=O)c23)C1 (stereo not given) | 8 | / | 124 | 1
CCc1c(O)nc(SCC(=O)Nc2ccc(Br)cc2)n(-c2ccc(C)cc2)c1=O | 8 | 35* | 75 | 0
O=C(COC(=O)CCc1ccc(S(=O)(=O)N2CCOCC2)cc1)Nc1ccccc1OC(F)F | 5 | / | 293 | 0
c1ccc(-c2nnc(OCCN3CCOCC3)c3ccccc23)cc1 | 2 | 42* | 268 | 0
CCN(C(=O)N1CCOCC1)c1ccccc1C | 11 | -10 | 140 | 1
CCc1nc(N=Nc2c(O)[nH]c3ccccc23)c2c3c(sc2n1)CCC3 | 10 | 21 | 157 | 8.9*
O=C(COC(=O)/C=C/c1cccc(Cl)c1)Nc1ccc2[nH]c(=O)[nH]c2c1 | 14 | / | 333 | 0
CCc1nnc(NC(=O)CN2C(=O)c3ccccc3C2=O)s1 | 2 | 21 | 569 | 0
CN(C)CCN(C(=O)/C=C/c1cccs1)c1nc2ccc(F)cc2s1 | 34 | 54* | 337 | 0
COCCCN(CCCN)Cc1ccco1 | 45 | 71* | 134 | 0
c1csc(-c2nc3ccccn3c2NC2CCCCC2)c1 | 21 | -1 | 316 | 1
COC(=O)c1ccsc1NC(=O)CN1CCN(c2ncccn2)CC1 | 19 | 3 | 183 | 1
COc1cc(/C=C(/C#N)c2nc3ccccc3[nH]2)ccc1OCC(=O)Nc1ccccc1C(C)C | 0 | 7 | / | 10.0*
O=C(O)c1ccccc1NC(=O)C(Cc1ccccc1)N1C(=O)c2ccccc2C1=O (stereo not given) | 19 | 15 | 244 | -1
SMILES | NALP3 yeast inh | NALP1 yeast inh | T cell modulator | A1 inh
COc1cc(/C=C(\C#N)c2nc3ccccc3[nH]2)ccc1OC(=O)c1ccco1 | 32 | 26 | 329 | -9
CN(C)CCCN(C(=O)c1ccc(S(=O)(=O)N2CCc3ccccc3C2)cc1)c1nc2ccc(F)cc2s1 | 27 | 20 | 446 | 30*
COc1ccccc1C(=O)C1CCCN(C(=O)c2ccccc2C(C)=O)C1 (stereo not given) | 7 | 27* | / | /
Cc1cc(C)cc(CN2C(=O)NC3(CCCCCC3)C2=O)c1 | 17 | 19 | 75 | 1
Nc1nnc(SCCOc2ccc(Br)cc2)s1 | 21 | 9 | 0.0* | -2
CN(CC(=O)NC(=O)NC1CCCCC1)CC(=O)Nc1ccc(OC(F)(F)F)cc1 | -3 | / | 417 | 1
CCOCCCNC(=O)c1ccc(OC(C)=O)cc1 | -1 | 14 | 309 | 1
Cc1cccc(NC(=O)C2CC(=O)n3cnnc3S2)c1 (stereo not given) | 8 | 40* | 372 | 1
Cc1nc2c(=O)n(C)c(=O)n(C)c2nc1Cl | / | 94* | 513 | 1
